In ChEMBL document CHEMBL1154414, “In vitro and in vivo activities of T-705 against arenavirus and bunyavirus infections” (Antimicrob Agents Chemother, 2007):

Assays:
Punta Toro virus [1] = test: Antiviral activity against Punta Toro virus Adames infected Syrian golden hamster assessed as survival at 30 mg/kg, po twice daily for 6 days administered 4 hrs before viral challenge; type: functional
Method in brief: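 Hamsters (groups of 15, placebo 25-30) were challenged subcutaneously with 50 PFU and dosed twice daily by oral gavage in 0.4% CMC vehicle.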

Punta Toro virus [2] = test: Antiviral activity against 5000 PFU Punta Toro virus Adames infected C57BL/6 mouse assessed as mean viral titer per 0.1 mL of serum at 10 mg/kg, po twice daily administered 24 hrs post viral challenge measured on day 3 of viral infection; type: functional
Method in brief: (§1)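 Mice were infected subcutaneously with PTV and dosed by oral gavage twice daily; 5 per group (10 placebo) were killed on day 3 or 4. Liver homogenate or serum was serially diluted onto triplicate LLC-MK2 monolayers, and CPE was read 6–8 days later. 50% endpoints gave log10 CCID50 per 0.1 g liver or 0.1 ml serum. Detection range was 2.8–9.5; undetectable samples were assigned <2.8.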

Pichinde virus [3] = test: Antiviral activity against Pichinde virus An 4763 infected Syrian golden hamster assessed as mean serum ALT levels at 20 mg/kg, po twice daily for 7 days administered 24 hrs post viral-challenge measured on day 7 of viral infection; type: functional
Method in brief: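 Hamsters were challenged intraperitoneally (bilateral, 65 PFU) and given twice-daily oral gavage doses (0.4% CMC vehicle). Five per group were sacrificed on day 7 and serum was collected. Serum ALT activity was measured by kinetic assay. Three sham-infected animals set the baselines.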

Pichinde virus [4] = test: Antiviral activity against Pichinde virus An 4763 infected Syrian golden hamster assessed as animals with detectable virus level in liver at 20 mg/kg, po twice daily for 7 days administered 24 hrs post viral-challenge measured on day 7 of viral infection; type: functional
Method in brief: (§2)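 Hamsters (groups of 15, placebo 25-30) were dosed orally by gavage twice daily (drug suspended in 0.4% CMC) after bilateral intraperitoneal challenge with 65 PFU. Five per group were killed on day 7. Liver homogenate or serum was serially diluted onto triplicate B-SC-1 wells, CPE was read at 6-8 days, and the 50% endpoint was taken. Range was 2.8-9.5 log10 CCID50/0.1 g or 0.1 ml, with undetectable assigned <2.8.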

Punta Toro virus [5] = test: Antiviral activity against 5000 PFU Punta Toro virus Adames infected C57BL/6 mouse assessed as mean day of death at 30 mg/kg, po twice daily for 5 days administered 24 hrs post viral challenge; type: functional
Method in brief: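 PTV was inoculated subcutaneously into mice in groups of 15 (25–30 placebo). Dosing was by oral gavage twice daily for 5–7 days, with T-705 suspended in 0.4% CMC and ribavirin in saline. Remaining animals were observed 21–28 days for survival and day of death. Test doses had first been checked for tolerance in uninfected animals.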

Punta Toro virus [6] = test: Antiviral activity against 5000 PFU Punta Toro virus Adames infected C57BL/6 mouse assessed as mean serum ALT levels at 10 mg/kg, po twice daily administered 24 hrs post viral challenge measured on day 3 of viral infection; type: functional
Method in brief: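 C57BL/6 mice received subcutaneous PTV, then oral gavage twice daily for 5–7 days. T-705 was given in 0.4% CMC and ribavirin in saline. Five mice per group (10 placebo) were killed on day 3 or 4, and serum was collected. ALT activity was measured by kinetic assay. Three sham-infected mice set baselines.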

Pichinde virus [7] = test: Antiviral activity against Pichinde virus An 4763 infected Syrian golden hamster assessed as animals with detectable virus level in serum at 50 mg/kg, po twice daily for 7 days administered 24 hrs post viral-challenge measured on day 7 of viral infection; type: functional; method in brief: as §2
Punta Toro virus [8] = test: Antiviral activity against 50 PFU Punta Toro virus Adames infected C57BL/6 mouse assessed as animals with detectable virus level in liver at 10 mg/kg, po twice daily administered 24 hrs post viral challenge measured on day 3 of viral infection; type: functional
Method in brief: (§3)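 T-705 was suspended in 0.4% carboxymethylcellulose and given by oral gavage twice daily. Mice were infected subcutaneously with PTV. Five mice per group (10 placebo) were sacrificed on day 3 or 4. Liver homogenate or serum was serially diluted onto triplicate LLC-MK2 monolayers, and CPE was read at 6–8 days. The detection limit was 2.8 log10 CCID50 per 0.1 g liver or 0.1 ml serum.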

Pichinde virus [9] = test: Antiviral activity against Pichinde virus An 4763 infected Syrian golden hamster assessed as animals with detectable virus level in liver at 50 mg/kg, po twice daily for 7 days administered 72 hrs post viral-challenge measured on day 7 of viral infection; type: functional; method in brief: as §2
Punta Toro virus [10] = test: Antiviral activity against Punta Toro virus Adames infected Syrian golden hamster assessed as mean viral titer per 0.1 g of liver at 30 mg/kg, […] measured on day 4 of viral infection; type: functional; conditions: route oral
Punta Toro virus [11] = test: Antiviral activity against 50 PFU Punta Toro virus Adames infected C57BL/6 mouse assessed as animals with detectable virus level in liver at 30 mg/kg, po twice daily administered 24 hrs post viral challenge measured on day 3 of viral infection; type: functional; method in brief: as §3
Punta Toro virus [12] = test: Antiviral activity against 5000 PFU Punta Toro virus Adames infected C57BL/6 mouse assessed as animals with detectable virus level in liver at 10 mg/kg, po twice daily administered 24 hrs post viral challenge measured on day 3 of viral infection; type: functional; method in brief: as §1
Pichinde virus [13] = test: Antiviral activity against Pichinde virus An 4763 in Vero cells assessed as inhibition of virus-induced visual cytopathic effect after 7 to 8 days; type: functional, organism-based
Method in brief: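 Subconfluent (50-70%) Vero cells were infected with virus in 2% FBS medium at the CCID50 giving maximal CPE. Half-log drug dilutions were added at infection. EC50 was obtained by regression analysis.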

Rift Valley fever virus = test: Antiviral activity against Rift Valley fever virus MP-12 assessed as inhibition of virus-induced visual cytopathic effect after 3 to 5 days; type: functional, organism-based
Method in brief: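 Virus in medium with 2% FBS was used at the CCID50 that gave maximal CPE. Half-log drug dilutions (DMSO stock, ≤1% DMSO at the top concentration) were added at infection. EC50 was derived by regression analysis.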

Punta Toro virus [14] = test: Antiviral activity against 5000 PFU Punta Toro virus Adames infected C57BL/6 mouse assessed as animals with detectable virus level in liver at 30 mg/kg, po twice daily administered 24 hrs post viral challenge measured on day 3 of viral infection; type: functional; method in brief: as §1
Pichinde virus [15] = test: Antiviral activity against Pichinde virus An 4763 infected Syrian golden hamster assessed as mean viral titer per 0.1 mL of serum at 20 mg/kg, po twice daily for 7 days administered 72 hrs post viral-challenge measured on day 7 of viral infection; type: functional; method in brief: as §2
Punta Toro virus [16] = test: Antiviral activity against 50 PFU Punta Toro virus Adames infected C57BL/6 mouse assessed as mean serum ALT levels at 30 mg/kg, po twice daily administered 24 hrs post viral challenge measured on day 3 of viral infection; type: functional
Method in brief: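 Subcutaneous PTV infection was followed by oral gavage twice daily with drug suspended in 0.4% CMC. Serum was collected from 5 sacrificed mice per group (10 placebo) on day 3 or 4. ALT activity was measured by kinetic assay, and sham-infected mice set the baselines.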

Pichinde virus [17] = test: Antiviral activity against Pichinde virus An 4763 infected Syrian golden hamster assessed as mean day of death at 40 mg/kg, po twice daily for 7 days administered 4 hrs before viral-challenge; type: functional
Method in brief: (§4)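 Groups of 15 hamsters (placebo 25-30) were challenged intraperitoneally (bilateral, 65 PFU) and dosed twice daily by oral gavage in 0.4% CMC for 5 to 7 days.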

Pichinde virus [18] = test: Antiviral activity against Pichinde virus An 4763 infected Syrian golden hamster assessed as mean day of death at 50 mg/kg, po twice daily for 7 days administered 72 hrs post viral-challenge measured on day 7 of viral infection; type: functional; method in brief: as §4

NC(=O)c1nc(F)cnc1O [FAVIPIRAVIR]
survival at 30 mg/kg (Punta Toro virus [1]; Punta Toro virus, Adames): 90% | log10CCID50 (Punta Toro virus [2]): <5.2 | Activity (Pichinde virus [3]): 1583 IU/L | Activity (Pichinde virus [4]): 100% | Activity (Punta Toro virus [5]): 5 days | Activity (Punta Toro virus [6]): 2274 IU/L | Activity (Pichinde virus [7]): 80% | Activity (Punta Toro virus [8]): 0% | Activity (Pichinde virus [9]): 100% | log10CCID50 (Punta Toro virus [10]): <3.5 | Activity (Punta Toro virus [11]): 40% | Activity (Punta Toro virus [12]): 20% | EC50 (Pichinde virus [13]): 6 µM | EC50 (Rift Valley fever virus): 32 µM | Activity (Punta Toro virus [14]): 20% | log10CCID50 (Pichinde virus [15]): >8.6 | Activity (Punta Toro virus [16]): 199 IU/L | Activity (Pichinde virus [17]): 11 days | Activity (Pichinde virus [18]): 14.8 days

NC(=O)c1ncn([C@@H]2O[C@H](CO)[C@@H](O)[C@H]2O)n1 [RIBAVIRIN]
Activity (Punta Toro virus [1]): 70% | log10CCID50 (Punta Toro virus [2]): 5.9 | Activity (Pichinde virus [3]): 24 IU/L | Activity (Pichinde virus [4]): 100% | Activity (Punta Toro virus [5]): 5 days | Activity (Punta Toro virus [6]): 1515 IU/L | Activity (Pichinde virus [7]): 40% | Activity (Punta Toro virus [8]): 40% | Activity (Pichinde virus [9]): 100% | log10CCID50 (Punta Toro virus [10]): <2.8 | Activity (Punta Toro virus [11]): 20% | Activity (Punta Toro virus [12]): 0% | EC50 (Pichinde virus [13]): 13 µM | EC50 (Rift Valley fever virus): 53 µM | Activity (Punta Toro virus [14]): 20% | log10CCID50 (Pichinde virus [15]): 6.8 | Activity (Punta Toro virus [16]): 131 IU/L | Activity (Pichinde virus [17]): 11 days | Activity (Pichinde virus [18]): 18.5 days
